Data on 5 compounds can be found in ChEMBL document CHEMBL4251719, “Drimane Sesquiterpenoids Noncompetitively Inhibit Human α4β2 Nicotinic Acetylcholine Receptors with Higher Potency Compared to Human α3β4 and α7 Subtypes” (J Nat Prod, 2018).

Holding throughout (assay type): cell-based
Experiment [1] has as its target T1, Neuronal acetylcholine receptor subunit alpha-7 (Homo sapiens, UniProt P36544). The experiment is described as follows: Agonist activity at human alpha7 nAChR expressed in rat GH3 cells assessed as increase in calcium influx at 100 uM measured for 78 secs by Fluo-4-AM dye based FLIPR assay. In a few lines:
(§1)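 Cells seeded 5 × 10^4/well 72 h before, 37 °C, 5% CO2; medium switched to HBSS (pH 7.4)/1% FBS 16–24 h before assay. Loaded 1 h at 37 °C with Fluo-4 plus 2.5 mM probenecid. Compound added alone on FLIPR, fluorescence (ex 488/em 510 nm) recorded 78 s; response normalized to maximal (±)-epibatidine response.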

Experiment [2] concerns the target T2, Neuronal acetylcholine receptor; alpha4/beta2 (Homo sapiens, UniProt P17787+P43681). The experiment is described as follows: Antagonist activity at human alpha4beta2 nAChR expressed in HEK293 cells assessed as inhibition of (+/-)-epibatidine-induced calcium influx at 1 uM preincubated for 5 mins followed by (+/-)-epibatidine addition measured for 78 secs by Fluo-4-AM dye based FLIPR assay. In a few lines:
(§2)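 Fluo-4-loaded cells (1 h, 37 °C, 2.5 mM probenecid) washed twice in HBSS/1% FBS, then preincubated 5 min with test ligand at various concentrations. 0.1 μM (±)-epibatidine added on FLIPR after 5-reading baseline; fluorescence (ex 488/em 510 nm) recorded 78 s. Response normalized to maximal epibatidine response; IC50 and nH from nonlinear least-squares curve fits; SD, n = 3.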

The target of experiment [3] is T2, Neuronal acetylcholine receptor; alpha4/beta2. The experiment is described as follows: Agonist activity at human alpha4beta2 nAChR expressed in HEK293 cells assessed as increase in calcium influx at 100 uM measured for 78 secs by Fluo-4-AM dye based FLIPR assay. In a few lines: as §1
The target of experiment [4] is T3, Neuronal acetylcholine receptor; alpha3/beta4 (Homo sapiens, UniProt P30926+P32297). The experiment is described as follows: Agonist activity at human alpha3beta4 nAChR expressed in HEK293 cells assessed as increase in calcium influx at 100 uM measured for 78 secs by Fluo-4-AM dye based FLIPR assay. In a few lines: as §1
For experiment [5], the target named is T3, Neuronal acetylcholine receptor; alpha3/beta4. As to the kind of experiment: Antagonist activity at human alpha3beta4 nAChR expressed in HEK293 cells assessed as inhibition of (+/-)-epibatidine-induced calcium influx preincubated for 5 mins followed by (+/-)-epibatidine addition measured for 78 secs by Fluo-4-AM dye based FLIPR assay. Put shortly: as §2

The target in experiment [6] is T2, Neuronal acetylcholine receptor; alpha4/beta2. As to the kind of experiment: Antagonist activity at human alpha4beta2 nAChR expressed in HEK293 cells assessed as inhibition of (+/-)-epibatidine-induced calcium influx preincubated for 5 mins followed by (+/-)-epibatidine addition measured for 78 secs by Fluo-4-AM dye based FLIPR assay. In a few lines: as §2
In experiment [7] the target is T1, Neuronal acetylcholine receptor subunit alpha-7. The experiment is described as follows: Antagonist activity at human alpha7 nAChR expressed in HEK293 cells assessed as inhibition of (+/-)-epibatidine-induced calcium influx preincubated for 5 mins followed by (+/-)-epibatidine addition measured for 78 secs by Fluo-4-AM dye based FLIPR assay. Particulars: in the assay text read “GH3” for “HEK293”. Put shortly:
as §2

Experiment [8] deals with T2, Neuronal acetylcholine receptor; alpha4/beta2. As to the kind of experiment: Antagonist activity at human alpha4beta2 nAChR expressed in HEK293 cells assessed as inhibition of (+/-)-epibatidine-induced calcium influx up to 100 uM preincubated for 5 mins followed by (+/-)-epibatidine addition measured for 78 secs by Fluo-4-AM dye based FLIPR assay. Put shortly:
as §2

Experiment [9] shares this target. As to the kind of experiment: Antagonist activity at human alpha4beta2 nAChR expressed in HEK293 cells assessed as inhibition of (+/-)-epibatidine-induced calcium influx at 10 to 100 uM preincubated for 5 mins followed by (+/-)-epibatidine addition measured for 78 secs by Fluo-4-AM dye based FLIPR assay relative to control. In a few lines: as §2
Experiment [10] has the same target. As to the kind of experiment: Non-competitive inhibition of human alpha4beta2 nAChR expressed in HEK293 cells assessed as inhibition of (+/-)-epibatidine-induced calcium influx preincubated for 5 mins followed by (+/-)-epibatidine addition measured for 78 secs by Fluo-4-AM dye based FLIPR assay. Put shortly:
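(±)-Epibatidine concentration–response curves measured on hα4β2 HEK293 cells without drimane or after 5 min preincubation with 0.3, 1.0 and 3.0 μM; Fluo-4 Ca2+ fluorescence on FLIPR, 78 s recording; n = 3.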

Structures are written as SMILES. Activity calls are given as the source filed them. The calls are words filed in the database; no cut-off is given here.

T2 sequence (P17787 whole entry): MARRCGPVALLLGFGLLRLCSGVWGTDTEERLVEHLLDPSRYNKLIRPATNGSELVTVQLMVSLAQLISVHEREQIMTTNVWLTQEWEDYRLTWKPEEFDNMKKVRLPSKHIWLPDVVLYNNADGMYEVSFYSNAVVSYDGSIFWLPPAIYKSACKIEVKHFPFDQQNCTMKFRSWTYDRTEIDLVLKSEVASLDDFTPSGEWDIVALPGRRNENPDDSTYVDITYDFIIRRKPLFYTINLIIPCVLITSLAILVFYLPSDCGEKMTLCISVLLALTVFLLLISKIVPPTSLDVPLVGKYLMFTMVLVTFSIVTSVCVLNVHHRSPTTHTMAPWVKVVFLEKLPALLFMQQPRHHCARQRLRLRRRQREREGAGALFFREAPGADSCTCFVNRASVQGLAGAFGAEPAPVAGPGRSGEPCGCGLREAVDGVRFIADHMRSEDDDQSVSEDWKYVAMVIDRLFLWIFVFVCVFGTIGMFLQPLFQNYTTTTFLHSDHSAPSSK
T2 sequence (P43681 whole entry): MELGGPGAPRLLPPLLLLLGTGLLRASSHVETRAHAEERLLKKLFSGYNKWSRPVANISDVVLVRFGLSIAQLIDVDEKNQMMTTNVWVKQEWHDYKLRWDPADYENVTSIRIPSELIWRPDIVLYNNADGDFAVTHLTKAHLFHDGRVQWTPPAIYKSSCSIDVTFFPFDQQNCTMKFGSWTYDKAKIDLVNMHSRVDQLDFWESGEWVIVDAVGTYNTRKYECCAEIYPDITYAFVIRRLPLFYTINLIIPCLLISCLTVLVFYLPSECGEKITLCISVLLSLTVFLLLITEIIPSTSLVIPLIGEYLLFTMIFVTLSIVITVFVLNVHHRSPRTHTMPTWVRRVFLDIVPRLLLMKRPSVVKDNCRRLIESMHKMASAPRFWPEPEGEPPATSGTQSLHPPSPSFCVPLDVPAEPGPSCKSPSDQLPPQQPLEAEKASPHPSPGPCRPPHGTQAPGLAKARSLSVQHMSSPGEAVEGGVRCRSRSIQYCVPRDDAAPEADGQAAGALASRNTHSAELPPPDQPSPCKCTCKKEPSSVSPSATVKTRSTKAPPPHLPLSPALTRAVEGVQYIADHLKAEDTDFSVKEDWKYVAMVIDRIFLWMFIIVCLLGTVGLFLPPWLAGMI
T3 sequence (P30926 whole entry): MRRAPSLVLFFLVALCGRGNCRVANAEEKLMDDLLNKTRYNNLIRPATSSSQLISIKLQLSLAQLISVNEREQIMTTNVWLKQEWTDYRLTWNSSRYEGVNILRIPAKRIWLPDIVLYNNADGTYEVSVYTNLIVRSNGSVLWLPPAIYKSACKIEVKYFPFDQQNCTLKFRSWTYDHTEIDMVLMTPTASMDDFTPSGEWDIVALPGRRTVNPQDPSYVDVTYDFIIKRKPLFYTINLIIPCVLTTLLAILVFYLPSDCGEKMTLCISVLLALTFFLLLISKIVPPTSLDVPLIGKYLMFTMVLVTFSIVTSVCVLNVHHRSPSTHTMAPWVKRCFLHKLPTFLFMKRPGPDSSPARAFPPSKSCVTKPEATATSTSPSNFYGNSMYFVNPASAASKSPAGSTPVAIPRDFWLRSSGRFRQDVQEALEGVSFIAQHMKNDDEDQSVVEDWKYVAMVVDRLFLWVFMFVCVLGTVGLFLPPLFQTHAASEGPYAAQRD
T3 sequence (P32297 whole entry): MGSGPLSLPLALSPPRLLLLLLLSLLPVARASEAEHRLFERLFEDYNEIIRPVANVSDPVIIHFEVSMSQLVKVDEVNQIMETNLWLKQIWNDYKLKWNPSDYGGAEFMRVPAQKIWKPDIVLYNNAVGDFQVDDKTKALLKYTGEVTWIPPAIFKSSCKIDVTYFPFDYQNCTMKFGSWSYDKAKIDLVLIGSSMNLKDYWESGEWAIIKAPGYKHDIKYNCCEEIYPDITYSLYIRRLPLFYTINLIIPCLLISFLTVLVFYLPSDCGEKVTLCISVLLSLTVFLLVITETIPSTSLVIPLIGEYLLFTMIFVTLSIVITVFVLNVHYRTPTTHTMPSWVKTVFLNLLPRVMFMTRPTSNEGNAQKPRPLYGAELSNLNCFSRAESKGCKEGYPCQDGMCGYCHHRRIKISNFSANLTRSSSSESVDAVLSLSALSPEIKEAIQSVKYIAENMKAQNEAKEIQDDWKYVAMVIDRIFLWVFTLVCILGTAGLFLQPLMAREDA
T1 sequence (P36544 whole entry): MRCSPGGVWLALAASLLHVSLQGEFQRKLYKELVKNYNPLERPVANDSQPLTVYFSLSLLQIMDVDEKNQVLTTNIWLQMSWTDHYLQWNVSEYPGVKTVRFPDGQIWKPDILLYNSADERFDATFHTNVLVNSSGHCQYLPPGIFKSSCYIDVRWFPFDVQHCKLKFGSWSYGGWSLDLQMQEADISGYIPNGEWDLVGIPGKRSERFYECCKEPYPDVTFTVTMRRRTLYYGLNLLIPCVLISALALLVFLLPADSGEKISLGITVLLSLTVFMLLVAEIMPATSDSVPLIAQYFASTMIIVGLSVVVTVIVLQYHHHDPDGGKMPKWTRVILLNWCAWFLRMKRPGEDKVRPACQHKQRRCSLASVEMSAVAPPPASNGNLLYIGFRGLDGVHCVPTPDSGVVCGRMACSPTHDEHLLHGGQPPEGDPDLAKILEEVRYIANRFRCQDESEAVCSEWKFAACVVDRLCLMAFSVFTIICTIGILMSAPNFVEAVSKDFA

As to `Clc1ccc(C2C[C@@H]3CCC2N3)cn1` (stereo partly drawn), the result in [1], in experiment [3] and in experiment [4] was inactive. In addition, the inhibition entry in [2] was “Active”.

Take `CC1(C)CCC[C@]2(C)[C@H]3COC(=O)C3=CC[C@@H]12` [CINNAMOLIDE]: the outcome in experiment [1], in experiment [3] and in experiment [4] was inactive. Moreover, the IC50 was 2.62 µM in [5], 1.57 µM in experiment [6] (read-out: IC50) and 4.64 µM in experiment [7]. The inhibition result in experiment [2] is “Active”.

As to `CC1(C)CCC[C@]2(C)[C@@H]3C(=CC[C@@H]12)C(=O)O[C@H]3O` [DENDOCARBIN A], the result in experiment [1], in experiment [3] and in experiment [4] was inactive. In addition, the concentration for half-maximal inhibition (IC50) is more than 100 µM in experiment [5], “Not Active” in [6] (hek293) and more than 100 µM in [7]. Further, in experiment [8], the inhibition result is “inactive”.

Take `CC1(C)CCC[C@]2(C)[C@H]3C(=O)OCC3=CC[C@@H]12` [DRIMENIN]: the result in experiment [1], in experiment [3] and in [4] was inactive. Further, the results for the IC50 in [5], in experiment [6] (read-out: IC50) and in experiment [7] were 1.78 µM, 0.97 µM and 13.8 µM, respectively. Besides, in experiment [9], the inhibition was 100%. Besides, in experiment [10], the inhibition result was “Active”.

In the case of `CC1(C)CCC[C@]2(C)[C@@H](C=O)C(C=O)=CC[C@@H]12` [POLYGODIAL], the result in experiment [1], in [3] and in [4] was inactive. In addition, the IC50 in [5] was 48.2 µM; in experiment [6] (read-out: IC50), 62.5 µM; in experiment [7], more than 100 µM. The inhibition result in experiment [2] was “Active”.
